Here are results for one compound from ChEMBL document CHEMBL1154907, “Synthesis and preclinical evaluations of 2-(2-fluorophenyl)-6,7-methylenedioxyquinolin-4-one monosodium phosphate (CHM-1-P-Na) as a potent antitumor agent” (J Med Chem, 2010).

In general, GI50 refers to the concentration at which growth is held to half of that of the control. A low value points to more potent growth inhibition.

One assay deals with DU-145. In words: Growth inhibition of human DU145 cells by SRB assay. In kind it is functional. In outline: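 Human cancer cell panel; five concentrations from 10^-4 to 10^-8 M; growth measured by sulforhodamine B colorimetric method; GI50, TGI and LC50 derived from computer-analysed dose-response curves.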
For orientation: In SRB staining, fixed cells bind dye roughly in proportion to their protein.

The test system of another assay is St-4. In words: Growth inhibition of human St-4 cells by SRB assay. It counts as functional. In outline: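 Cancer cell panel; growth measured by sulforhodamine B colorimetric method across five concentrations from 10^-4 to 10^-8 M; GI50, TGI and LC50 derived from computer-analysed dose-response curves.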

Bounds are passed on as bounds.

In the case of `O=c1cc(-c2ccccc2F)[nH]c2cc3c(cc12)OCO3`, the values for the GI50 with DU-145 (DU-145) and in the assay with St-4 (St-4) were 0.0501 µM and 6.61 µM, respectively. In addition, the CC50 was above 100 µM in the assay on DU-145 (DU-145, read-out: pLC50 (converted)) and above 100 µM in the assay with St-4 (St-4, read-out: pLC50 (converted)). For the same compound, the TGI was 0.562 µM in the assay on DU-145 (DU-145, read-out: pTGI (converted)) and 93.3 µM with St-4 (St-4, read-out: pTGI (converted)).
